Test results as given in ChEMBL document CHEMBL1131807, “Synthesis and in vitro evaluation of novel highly potent coumarin inhibitors of gyrase B” (1999).
≈ marks a conversion by molar mass, not a printed value.

Experiments:
Type in all cases: functional
[1] = system: Staphylococcus epidermidis; assay: Antibacterial activity against oxacillin and teicoplanin resistant Staphylococcus epidermidis 012GO39 strain
How it was run: (§1)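 MIC in µg/mL by twofold broth microdilution, read after 24 h incubation. Resistance phenotypes of the strains are as listed for each strain (ofloxacin, oxacillin, erythromycin, teicoplanin, vancomycin).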

Enterococcus faecium = assay: Antibacterial activity against vancomycin, teicoplanin and erythromycin resistant Enterococcus faecium 02D31P2 strain; how it was run: as §1
Staphylococcus aureus [2] = assay: Antibacterial activity against Staphylococcus aureus 011HT3 strain
How it was run: (§2)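 MIC measured by twofold serial dilution in broth microdilution format and read after 24 hours of incubation. The resistance phenotype of each strain (ofloxacin, oxacillin, erythromycin, novobiocin, teicoplanin or vancomycin) was recorded alongside.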

Staphylococcus aureus [3] = assay: Antibacterial activity against ofloxacin, oxacillin and erythromycin resistant Staphylococcus aureus strain 011GO76; how it was run: as §1
Streptococcus pyogenes [4] = assay: Antibacterial activity against Streptococcus pyogenes 02A1UC1 strain; how it was run: as §2
Staphylococcus aureus [5] = assay: Antibacterial activity against Staphylococcus aureus novobiocin resistant strain 011HT1; how it was run: as §2
Streptococcus pyogenes [6] = assay: Compound was evaluated for antibacterial activity, against Streptococcus pyogenes 02A1UC1 strain; how it was run: as §2
[7] = system: Staphylococcus epidermidis; assay: Compound was evaluated for antibacterial activity, against oxacillin and teicoplanin resistant Staphylococcus epidermidis 012GO39 strain; how it was run: as §1

SMILES	MIC [1] [µg/mL]	MIC (Enterococcus faecium) [µg/mL]	MIC (Staphylococcus aureus [2]) [µg/mL]	MIC (Staphylococcus aureus [3]) [µg/mL]	MIC (Streptococcus pyogenes [4]) [µg/mL]	MIC (Staphylococcus aureus [5]) [µg/mL]	MIC (Streptococcus pyogenes [6]) [µg/mL]	MIC [7] [µg/mL]
CCOC(=O)c1c(O)oc2c(C)c(O[C@@H]3OC(C)(C)[C@H](OC)[C@@H](OC(=O)c4ccc(C)[nH]4)[C@H]3O)ccc2c1=O	0.15 (≈ 0.275 µM)	5 (≈ 9.17 µM)	0.3 (≈ 0.55 µM)	2.5 (≈ 4.58 µM)	0.3 (≈ 0.55 µM)	> 20		
CO[C@@H]1[C@@H](OC(=O)c2ccc(C)[nH]2)[C@@H](O)[C@H](Oc2ccc3c(O)c(C(=O)NCCO)c(=O)oc3c2C)OC1(C)C	< 0.04	2.5 (≈ 4.46 µM)	< 0.04		0.15 (≈ 0.268 µM)	2.5 (≈ 4.46 µM)		
CCOCC(=O)c1c(O)oc2c(C)c(O[C@@H]3OC(C)(C)[C@H](OC)[C@@H](OC(=O)c4ccc(C)[nH]4)[C@H]3O)ccc2c1=O	0.08 (≈ 0.143 µM)	5 (≈ 8.94 µM)	< 0.04	0.08 (≈ 0.143 µM)	0.3 (≈ 0.536 µM)	20 (≈ 35.7 µM)		
CO[C@@H]1[C@@H](OC(=O)c2ccc(C)[nH]2)[C@@H](O)[C@H](Oc2ccc3c(O)c(/C(C)=N/OCCSc4ncc[nH]4)c(=O)oc3c2C)OC1(C)C	0.3 (≈ 0.457 µM)	10 (≈ 15.2 µM)	0.3 (≈ 0.457 µM)	0.3 (≈ 0.457 µM)	0.3 (≈ 0.457 µM)	40 (≈ 60.9 µM)		
CO[C@@H]1[C@@H](OC(=O)c2ccc(C)[nH]2)[C@@H](O)[C@H](Oc2ccc3c(O)c(/C(C)=N/OCCN4CCOCC4)c(=O)oc3c2C)OC1(C)C	0.3 (≈ 0.466 µM)	10 (≈ 15.5 µM)	0.15 (≈ 0.233 µM)	0.3 (≈ 0.466 µM)	1.2 (≈ 1.86 µM)	40 (≈ 62.1 µM)		
COC1[C@@H](OC(N)=O)[C@@H](O)[C@H](Oc2ccc3c(O)c(NC(=O)c4ccc(O)c(CC=C(C)C)c4)c(=O)oc3c2C)OC1(C)C (single isomer, unassigned) [NOVOBIOCIN]		0.3 (≈ 0.49 µM)	< 0.04			20 (≈ 32.6 µM)	0.15 (≈ 0.245 µM)	0.08 (≈ 0.131 µM)
CO[C@@H]1[C@@H](OC(=O)c2ccc(C)[nH]2)[C@@H](O)[C@H](Oc2ccc3c(O)c(NC(=O)c4ccc(O)c(CC=C(C)C)c4)c(=O)oc3c2Cl)OC1(C)C [CHLOROBIOCIN]	< 0.04		< 0.04	< 0.04	< 0.04	0.15 (≈ 0.215 µM)		
CO[C@@H]1[C@@H](OC(=O)c2ccc(C)[nH]2)[C@@H](O)[C@H](Oc2ccc3c(O)c(C(=O)Nc4ccccc4)c(=O)oc3c2C)OC1(C)C	< 0.04	> 40	< 0.04	0.08 (≈ 0.135 µM)	0.6 (≈ 1.01 µM)	1.2 (≈ 2.02 µM)		
CO/N=C(\C)c1c(O)oc2c(C)c(O[C@@H]3OC(C)(C)[C@H](OC)[C@@H](OC(=O)c4ccc(C)[nH]4)[C@H]3O)ccc2c1=O	0.6 (≈ 1.1 µM)	10 (≈ 18.4 µM)	0.15 (≈ 0.275 µM)	5 (≈ 9.18 µM)	0.3 (≈ 0.551 µM)	40 (≈ 73.5 µM)		
CCOC(=O)/C(=N\OC)c1c(O)oc2c(C)c(O[C@@H]3OC(C)(C)[C@H](OC)[C@@H](OC(=O)c4ccc(C)[nH]4)[C@H]3O)ccc2c1=O		5 (≈ 8.3 µM)	< 0.04		0.15 (≈ 0.249 µM)	10 (≈ 16.6 µM)		
CO[C@@H]1[C@@H](OC(=O)c2ccc(C)[nH]2)[C@@H](O)[C@H](Oc2ccc3c(O)c(C(=O)NCCN(C)C)c(=O)oc3c2C)OC1(C)C		10 (≈ 17 µM)	0.15 (≈ 0.255 µM)	0.3 (≈ 0.511 µM)	1.2 (≈ 2.04 µM)	20 (≈ 34 µM)		
CO[C@@H]1[C@@H](OC(=O)c2ccc(C)[nH]2)[C@@H](O)[C@H](Oc2ccc3c(O)c(C(C)=O)c(=O)oc3c2C)OC1(C)C	0.08 (≈ 0.155 µM)	2.5 (≈ 4.85 µM)	< 0.04	0.15 (≈ 0.291 µM)	0.15 (≈ 0.291 µM)	5 (≈ 9.7 µM)		
CONC(=O)c1c(O)oc2c(C)c(O[C@@H]3OC(C)(C)[C@H](OC)[C@@H](OC(=O)c4ccc(C)[nH]4)[C@H]3O)ccc2c1=O	< 0.04	2.5 (≈ 4.57 µM)	< 0.04	0.08 (≈ 0.146 µM)	0.15 (≈ 0.274 µM)	5 (≈ 9.15 µM)		
CO[C@@H]1[C@@H](OC(=O)c2ccc(C)[nH]2)[C@@H](O)[C@H](Oc2ccc3c(O)c(C(N)=O)c(=O)oc3c2C)OC1(C)C		2.5 (≈ 4.84 µM)	< 0.04		0.15 (≈ 0.29 µM)	2.5 (≈ 4.84 µM)		
CO[C@@H]1[C@@H](OC(=O)c2ccc(C)[nH]2)[C@@H](O)[C@H](Oc2ccc3c(O)c(C(=O)CSC)c(=O)oc3c2C)OC1(C)C	0.08 (≈ 0.142 µM)	5 (≈ 8.9 µM)	< 0.04		0.3 (≈ 0.534 µM)	5 (≈ 8.9 µM)		
CO[C@@H]1[C@@H](OC(=O)c2ccc(C)[nH]2)[C@@H](O)[C@H](Oc2ccc3c(O)c(C(=O)OCC(C)C)c(=O)oc3c2C)OC1(C)C	0.08 (≈ 0.139 µM)	5 (≈ 8.72 µM)	0.08 (≈ 0.139 µM)	2.5 (≈ 4.36 µM)		10 (≈ 17.4 µM)		
